Format in all cases: functional
In data set [1] the target is T1, Nitric oxide synthase, inducible (Mus musculus) (UniProt P29477).
T1 sequence (whole entry): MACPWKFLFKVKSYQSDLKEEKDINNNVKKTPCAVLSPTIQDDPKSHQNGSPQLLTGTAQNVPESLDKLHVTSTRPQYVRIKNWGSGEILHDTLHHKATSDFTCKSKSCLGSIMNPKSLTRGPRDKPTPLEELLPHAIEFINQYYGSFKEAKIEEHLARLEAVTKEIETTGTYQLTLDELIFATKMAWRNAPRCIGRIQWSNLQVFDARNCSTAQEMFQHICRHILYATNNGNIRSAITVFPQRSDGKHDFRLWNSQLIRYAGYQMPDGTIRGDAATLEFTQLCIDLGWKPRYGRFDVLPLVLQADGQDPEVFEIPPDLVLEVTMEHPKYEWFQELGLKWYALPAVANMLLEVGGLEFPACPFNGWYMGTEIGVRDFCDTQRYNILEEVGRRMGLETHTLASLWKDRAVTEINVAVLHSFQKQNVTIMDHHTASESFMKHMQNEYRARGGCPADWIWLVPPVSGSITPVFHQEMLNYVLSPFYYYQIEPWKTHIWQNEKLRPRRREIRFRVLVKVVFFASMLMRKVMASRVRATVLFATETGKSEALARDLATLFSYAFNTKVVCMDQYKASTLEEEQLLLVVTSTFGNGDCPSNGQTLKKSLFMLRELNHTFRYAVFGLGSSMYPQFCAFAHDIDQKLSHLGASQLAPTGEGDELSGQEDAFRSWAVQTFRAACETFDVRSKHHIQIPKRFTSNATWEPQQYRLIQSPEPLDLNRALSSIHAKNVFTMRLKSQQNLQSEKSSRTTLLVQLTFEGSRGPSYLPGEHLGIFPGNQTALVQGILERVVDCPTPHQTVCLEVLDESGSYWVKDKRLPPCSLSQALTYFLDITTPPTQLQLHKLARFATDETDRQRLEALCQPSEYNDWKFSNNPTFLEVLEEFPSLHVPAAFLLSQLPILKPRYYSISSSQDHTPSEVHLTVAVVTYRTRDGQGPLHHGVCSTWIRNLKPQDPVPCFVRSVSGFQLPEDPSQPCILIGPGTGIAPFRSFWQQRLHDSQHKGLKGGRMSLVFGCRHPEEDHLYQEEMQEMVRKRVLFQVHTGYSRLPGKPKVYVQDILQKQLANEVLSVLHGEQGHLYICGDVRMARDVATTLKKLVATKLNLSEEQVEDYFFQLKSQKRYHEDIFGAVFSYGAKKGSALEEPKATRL
Put plainly: (§1) Compound was evaluated for the kinetic constants for Nitric Oxide formation from oxidation by NOS II. The method in brief: (§2)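 Recombinant purified NOS II was run in the hemoglobin assay at 37 °C in 50 mM HEPES pH 7.4 with NADPH, BH4, SOD, catalase and DTT, over varying substrate concentrations. Initial NO-formation rates gave saturation kinetics. Km (μM) and kcat (min⁻¹) were derived from Lineweaver-Burk plots, and kcat/Km is expressed in μM⁻¹ min⁻¹.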

The nature of data set [2]: Ratio between Km (uM) and Kcat (1/min) was determined. The procedure, abridged:
as §2

Data set [3] addresses Nitric oxide synthase 1 (Homo sapiens) (UniProt P29475). Put plainly: Formation of Nitric Oxide by Nitric Oxide synthase I(% relative to NOHA). The procedure, abridged: (§3)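 Purified recombinant NOS (5–50 nM) at 37 °C in 50 mM HEPES pH 7.4 with 1 mM test compound, 1 mM NADPH, 100 μM BH4, 100 U/mL SOD, 100 U/mL catalase, 12–15 μM oxyhemoglobin and 5 mM DTT. NOS I and NOS III runs also contained 1 mM CaCl2 and 10 μg/mL calmodulin. NO was read spectrophotometrically as oxyhemoglobin-to-methemoglobin conversion. Initial rates are given as % of the NOHA rate.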

In data set [4] the target is T1, Nitric oxide synthase, inducible (Mus musculus). Put plainly: Formation of Nitric Oxide by Nitric Oxide synthase II(% relative to NOHA). The procedure, abridged:
as §3

Data set [5] addresses T2, Nitric oxide synthase 3 (Homo sapiens) (UniProt P29474).
T2 sequence (whole entry): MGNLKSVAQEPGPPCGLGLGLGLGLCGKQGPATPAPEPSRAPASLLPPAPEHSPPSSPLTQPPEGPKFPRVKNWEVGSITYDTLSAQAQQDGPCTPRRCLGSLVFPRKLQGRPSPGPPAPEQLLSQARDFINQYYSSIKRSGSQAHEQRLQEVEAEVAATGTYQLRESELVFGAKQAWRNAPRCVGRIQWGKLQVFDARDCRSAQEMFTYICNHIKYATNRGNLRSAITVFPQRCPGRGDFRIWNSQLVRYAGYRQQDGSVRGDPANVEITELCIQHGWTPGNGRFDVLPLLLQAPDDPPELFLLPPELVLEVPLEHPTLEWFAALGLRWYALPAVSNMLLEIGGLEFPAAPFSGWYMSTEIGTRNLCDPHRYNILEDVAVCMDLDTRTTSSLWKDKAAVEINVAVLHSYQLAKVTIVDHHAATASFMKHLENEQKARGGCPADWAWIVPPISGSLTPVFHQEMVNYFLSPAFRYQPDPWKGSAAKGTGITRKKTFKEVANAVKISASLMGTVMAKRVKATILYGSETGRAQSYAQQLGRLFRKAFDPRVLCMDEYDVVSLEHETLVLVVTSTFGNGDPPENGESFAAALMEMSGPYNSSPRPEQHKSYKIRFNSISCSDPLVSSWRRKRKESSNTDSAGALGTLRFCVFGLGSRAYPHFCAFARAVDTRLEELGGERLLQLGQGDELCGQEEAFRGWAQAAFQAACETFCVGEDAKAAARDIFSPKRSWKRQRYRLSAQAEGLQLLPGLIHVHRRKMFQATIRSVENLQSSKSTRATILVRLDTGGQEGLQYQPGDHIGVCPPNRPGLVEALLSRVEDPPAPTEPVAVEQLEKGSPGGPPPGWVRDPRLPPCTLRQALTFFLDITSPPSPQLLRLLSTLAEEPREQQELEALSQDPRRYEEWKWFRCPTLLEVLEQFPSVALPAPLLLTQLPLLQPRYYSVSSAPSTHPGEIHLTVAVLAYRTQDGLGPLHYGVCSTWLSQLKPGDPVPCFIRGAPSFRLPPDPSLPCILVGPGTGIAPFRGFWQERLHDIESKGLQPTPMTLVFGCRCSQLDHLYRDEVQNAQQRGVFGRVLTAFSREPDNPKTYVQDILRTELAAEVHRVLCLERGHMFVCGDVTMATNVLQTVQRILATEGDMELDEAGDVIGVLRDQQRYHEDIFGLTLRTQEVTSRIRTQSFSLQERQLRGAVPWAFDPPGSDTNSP
Put plainly: Formation of Nitric Oxide by Nitric Oxide synthase III(% relative to NOHA). The procedure, abridged: as §3

Substrate in data set [6]: N=C(NO)Nc1ccc(Cl)cc1
The data set is described as §1. The method in brief: as §2

Substrate in data set [7]: CCCCN/C(N)=N/O
Described as §1. The procedure, abridged: as §2

Substrate in data set [8]: N/C(=N/CCCCC(N)C(=O)O)NO
Described as §1. The procedure, abridged: as §2

Substrate in data set [9]: CCCCC/N=C(/N)NO
The data set is described as §1. The method in brief: as §2

Substrate in data set [10]: N/C(=N/CCCC(N)C(=O)O)NO
The description is as §1. The procedure, abridged: as §2

The text below walks through data of ChEMBL document CHEMBL1134763, “Oxidation of N(omega)-hydroxyarginine analogues by NO-synthase: the simple, non amino acid N-butyl N'-hydroxyguanidine is almost as efficient an NO precursor as N(omega)-hydroxyarginine” (J Med Chem, 2001).

Sequence of Nitric oxide synthase 1 (Homo sapiens) (P29475 whole entry): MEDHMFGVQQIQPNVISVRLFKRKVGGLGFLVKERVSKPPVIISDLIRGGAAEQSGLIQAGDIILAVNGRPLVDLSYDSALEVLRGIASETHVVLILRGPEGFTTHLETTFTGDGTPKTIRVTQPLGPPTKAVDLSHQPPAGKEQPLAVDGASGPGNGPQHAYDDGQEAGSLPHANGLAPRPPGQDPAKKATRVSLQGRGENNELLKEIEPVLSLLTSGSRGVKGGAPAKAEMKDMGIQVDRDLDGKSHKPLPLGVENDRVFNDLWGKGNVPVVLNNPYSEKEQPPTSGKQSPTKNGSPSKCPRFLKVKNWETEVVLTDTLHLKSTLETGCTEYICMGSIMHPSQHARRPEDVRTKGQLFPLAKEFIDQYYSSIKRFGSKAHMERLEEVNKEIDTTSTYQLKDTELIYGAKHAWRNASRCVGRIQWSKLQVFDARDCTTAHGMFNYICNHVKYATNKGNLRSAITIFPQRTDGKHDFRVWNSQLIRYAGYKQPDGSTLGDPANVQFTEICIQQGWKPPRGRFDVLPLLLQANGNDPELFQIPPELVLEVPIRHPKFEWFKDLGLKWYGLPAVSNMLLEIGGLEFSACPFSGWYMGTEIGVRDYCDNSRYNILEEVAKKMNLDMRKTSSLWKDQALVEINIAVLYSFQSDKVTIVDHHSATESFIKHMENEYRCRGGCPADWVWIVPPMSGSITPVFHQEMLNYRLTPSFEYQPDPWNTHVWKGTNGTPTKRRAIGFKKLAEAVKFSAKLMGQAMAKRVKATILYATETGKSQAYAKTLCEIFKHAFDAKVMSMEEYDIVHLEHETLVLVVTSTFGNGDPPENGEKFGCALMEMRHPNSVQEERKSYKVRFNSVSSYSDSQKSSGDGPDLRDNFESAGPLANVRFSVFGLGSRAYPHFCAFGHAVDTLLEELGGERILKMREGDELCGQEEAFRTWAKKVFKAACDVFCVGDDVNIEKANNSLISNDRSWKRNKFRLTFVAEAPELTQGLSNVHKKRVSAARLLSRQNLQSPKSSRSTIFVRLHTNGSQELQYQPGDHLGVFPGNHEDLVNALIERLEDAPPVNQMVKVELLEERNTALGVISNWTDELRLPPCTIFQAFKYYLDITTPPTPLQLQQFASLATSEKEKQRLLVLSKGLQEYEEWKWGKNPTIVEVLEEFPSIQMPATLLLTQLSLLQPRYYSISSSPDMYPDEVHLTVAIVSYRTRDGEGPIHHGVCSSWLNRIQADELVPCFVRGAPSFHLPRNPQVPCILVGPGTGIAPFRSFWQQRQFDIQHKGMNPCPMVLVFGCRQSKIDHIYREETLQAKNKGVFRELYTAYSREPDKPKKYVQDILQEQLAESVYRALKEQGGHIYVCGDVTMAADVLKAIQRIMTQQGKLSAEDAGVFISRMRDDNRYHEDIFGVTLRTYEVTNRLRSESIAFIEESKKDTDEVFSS

In [1], `N=C(NO)Nc1ccc(Cl)cc1` showed a k cat of 100 min⁻¹. In data set [2], the k cat/Km is 0.2 µM⁻¹ min⁻¹.

Consider `NC(=NCCCC(=O)O)NO`, for which the Initial rates in data set [3], in data set [4] and in data set [5] was less than 0.5 in each case.

For `N/C(=N/CCCCC(N)C(=O)O)NO` (stereo unspecified), the k cat in [1] turned out to be 410 min⁻¹. In addition, the k cat/Km in [2] came out at 2.8 µM⁻¹ min⁻¹. Also, the figures for the Initial rates in data set [3], in [4] and in data set [5] were 82, 55 and 70, respectively.

As for `CCCCCC/N=C(/N)NO`, the Initial rates was 2 in [3], 1 in [4] and less than 0.5 in data set [5].

With `N/C(=N/CCCCC(=O)O)NO`, the results for the Initial rates in data set [3], in [4] and in [5] were less than 0.5, 1 and 2, respectively.

The molecule `N/C(=N/CCCC(N)C(=O)O)NO` (stereo unspecified) came in with a k cat in data set [1] of 480 min⁻¹. In [2], the k cat/Km amounted to 12 µM⁻¹ min⁻¹. The Initial rates in [3], in [4] and in data set [5] was 100 in each case.

In turn, `CCCCC/N=C(/N)NO` registered a k cat in data set [1] of 280 min⁻¹. For the same molecule, in [2], the k cat/Km was 0.9 µM⁻¹ min⁻¹. Further, the Initial rates is 34 in [3], 25 in data set [4] and less than 0.5 in data set [5].

Consider `NCCCN/C(N)=N/O`, for which the Initial rates in data set [3], in [4] and in data set [5] was less than 0.5 each time.

As for `N/C(=N/CC(N)C(=O)O)NO` (stereo unspecified), the Initial rates in data set [3], in data set [4] and in [5] was less than 0.5 each time.

As to `CCCCN/C(N)=N/O`, the k cat in data set [1] is 320 min⁻¹. The k cat/Km in data set [2] is 5.8 µM⁻¹ min⁻¹. Moreover, the Initial rates came to 65 in [3], 68 in data set [4] and 41 in [5].

Take `NCCCC/N=C(/N)NO`: the Initial rates in [3] is 2; in data set [4] it was 8; in [5], less than 0.5.

With `NC(=NCCC(N)C(=O)O)NO` (stereo unspecified), the Initial rates in [3], in data set [4] and in [5] was less than 0.5 each time.

Turning to `CCC/N=C(/N)NO`, the Initial rates in data set [3] was determined as 36; in [4] it was 15; in data set [5], 41.

B1: Nitric oxide synthase, inducible (Mus musculus), P29477 (protein)
chain: MACPWKFLFKVKSYQSDLKEEKDINNNVKKTPCAVLSPTIQDDPKSHQNGSPQLLTGTAQNVPESLDKLHVTSTRPQYVRIKNWGSGEILHDTLHHKATSDFTCKSKSCLGSIMNPKSLTRGPRDKPTPLEELLPHAIEFINQYYGSFKEAKIEEHLARLEAVTKEIETTGTYQLTLDELIFATKMAWRNAPRCIGRIQWSNLQVFDARNCSTAQEMFQHICRHILYATNNGNIRSAITVFPQRSDGKHDFRLWNSQLIRYAGYQMPDGTIRGDAATLEFTQLCIDLGWKPRYGRFDVLPLVLQADGQDPEVFEIPPDLVLEVTMEHPKYEWFQELGLKWYALPAVANMLLEVGGLEFPACPFNGWYMGTEIGVRDFCDTQRYNILEEVGRRMGLETHTLASLWKDRAVTEINVAVLHSFQKQNVTIMDHHTASESFMKHMQNEYRARGGCPADWIWLVPPVSGSITPVFHQEMLNYVLSPFYYYQIEPWKTHIWQNEKLRPRRREIRFRVLVKVVFFASMLMRKVMASRVRATVLFATETGKSEALARDLATLFSYAFNTKVVCMDQYKASTLEEEQLLLVVTSTFGNGDCPSNGQTLKKSLFMLRELNHTFRYAVFGLGSSMYPQFCAFAHDIDQKLSHLGASQLAPTGEGDELSGQEDAFRSWAVQTFRAACETFDVRSKHHIQIPKRFTSNATWEPQQYRLIQSPEPLDLNRALSSIHAKNVFTMRLKSQQNLQSEKSSRTTLLVQLTFEGSRGPSYLPGEHLGIFPGNQTALVQGILERVVDCPTPHQTVCLEVLDESGSYWVKDKRLPPCSLSQALTYFLDITTPPTQLQLHKLARFATDETDRQRLEALCQPSEYNDWKFSNNPTFLEVLEEFPSLHVPAAFLLSQLPILKPRYYSISSSQDHTPSEVHLTVAVVTYRTRDGQGPLHHGVCSTWIRNLKPQDPVPCFVRSVSGFQLPEDPSQPCILIGPGTGIAPFRSFWQQRLHDSQHKGLKGGRMSLVFGCRHPEEDHLYQEEMQEMVRKRVLFQVHTGYSRLPGKPKVYVQDILQKQLANEVLSVLHGEQGHLYICGDVRMARDVATTLKKLVATKLNLSEEQVEDYFFQLKSQKRYHEDIFGAVFSYGAKKGSALEEPKATRL
In the case of B1, the Km (in general, the concentration of substrate that gives half-maximal velocity) in data set [6] came out at 500 µM; in data set [7] it was 55 µM; in data set [8] it was 146 µM; in [9], 310 µM; in data set [10], 40 µM.
